Measurements collected from several papers.
Protocols differ between the studies behind these lines.
Observed: enzyme activity
Action: inhibitor
RET: Proto-oncogene tyrosine-protein kinase receptor Ret (RET, Homo sapiens, UniProt P07949)
RET V804L: Proto-oncogene tyrosine-protein kinase receptor Ret (RET, Homo sapiens, UniProt P07949, V804L)
RET Y791F: Proto-oncogene tyrosine-protein kinase receptor Ret (RET, Homo sapiens, UniProt P07949, Y791F)

SMILES | target | assay | setting | inhibition [%]
CC/C(=N\NC(=O)NCc1cccc(O)c1)c1ccc(O)c(C)c1O | Proto-oncogene tyrosine-protein kinase receptor Ret (RET, Homo sapiens, UniProt P07949, M918T) |  | 0.1 µM | 1.1
COc1cc2nccc(Oc3ccc(NC(=O)c4c5n(n(-c6ccc(F)cc6)c4=O)CCCC5)cc3)c2cc1OC | RET |  | 0.1 µM | 15
COc1cc2ncnc(Nc3ccc(Oc4ccccc4)c(C)c3C)c2cc1OC | RET V804L |  | 1 µM | 2
COc1cc(-c2cc(-c3ccc(N4CCNCC4)cc3)cnc2N)cc(OC)c1OC | RET Y791F |  | 0.1 µM | 3
CNCc1ccc(-c2cc(-c3nc(-c4ccc(S(=O)(=O)C(C)C)cc4)cnc3N)on2)cc1 | RET |  | 2 µM | 42
COc1cc2ncnc(Nc3ccc(Oc4ccccc4)cc3C)c2cc1OC | RET Y791F |  | 1 µM | 36
CNC(=O)c1cc2c(Oc3ccc(NC(=O)C4(C(=O)Nc5ccc(F)cc5)CC4)cc3)ccnc2cc1OC | RET V804L | radiometric | 1 µM | 90
C=CC(=O)Nc1cc(Nc2nccc(Nc3cc(Cl)c(F)cc3C(C)(C)O)n2)c(OC)cc1N1CC[C@@H](N(C)C)C1 | RET V804L |  | 1 µM | 8
